Measurements pooled from the literature.
Protocols differ between the studies behind these lines.
Sample: plasma

With `CCOc1c([C@H](C)n2nc(C)c3c(N)ncnc32)cc(Cl)c(F)c1[C@@H]1CNC(=O)C1` the Tmax was about 2.42 h (male Sprague-Dawley rat; oral, 2 mg/kg, single dose).
`CCN(CC)Cc1ccc2cc(COC(=O)Nc3ccc(C(=O)NO)cc3)ccc2c1` gave a Tmax of about 1.72 h (male Sprague-Dawley rat; oral, 10 mg/kg).
`C[C@H]1Oc2cc(cnc2N)-c2c(nn(C)c2C#N)CN(C)C(=O)c2ccc(F)cc21` has a Tmax of 11.4 h (male Sprague-Dawley rat; oral, 50 mg/kg, single dose).
With `C=CC(=O)N1CCC([C@@H]2CCNc3c(C(N)=O)c(-c4ccc(Oc5ccccc5)cc4)nn32)CC1` the Tmax was 1.5 h (Sprague-Dawley rat; oral, 16 mg/kg).
`C[C@H]1[C@@H](O)O[C@@H]2O[C@@]3(C)CC[C@H]4[C@H](C)CC[C@@H]1[C@@]24OO3` gave a Tmax of 0.75 h (male Sprague-Dawley rat; oral, 10 mg/kg).
The Tmax of `C=CC(=O)N1CCC[C@@H](n2nc(-c3ccc(Oc4ccccc4)cc3)c3c(N)ncnc32)C1` is reported as 2 h (male Wistar rat; oral, 40 mg/kg).
`CONC(=O)c1cccc2c1cc(C)n2-c1nc2c(c(NCc3ccccc3)n1)CCCN2` gave a Tmax of 0.25 h (male Sprague-Dawley rat; oral, 10 mg/kg, single dose).
With `CCCc1nc2c(C)cc(-c3nc4ccccc4n3C)cc2n1Cc1ccc(-c2ccccc2C(=O)O)cc1` the Tmax was 3.5 h (male Sprague-Dawley rat; oral, 8 mg/kg, single dose).
For `CCCCC(=O)Nc1ccc(-c2ccc3ncn(CCC)c(=O)c3c2)cn1`, the Tmax was 0.25 h (male rat; oral, 10 mg/kg).
`COc1ccc(N(Cc2csc(-c3ccccc3)n2)C(=O)CCCCCC(=O)NO)cc1` has a Tmax of 0.08 h (female Sprague-Dawley rat; intravenous, 5 mg/kg).
`CN(C)C(=O)c1cc2cnc(Nc3ccc(N4CCNCC4)cn3)nc2n1C1CCCC1` gave a Tmax of 0.5 h (male Sprague-Dawley rat; intraperitoneal, 100 mg/kg).
With `O=C1CCC(N2Cc3cc(C4CCN(Cc5ccccc5)CC4)ccc3C2=O)C(=O)N1` (centres unmarked) the Tmax was 0.14 h (male Sprague-Dawley rat; intravenous, 1 mg/kg).
`C1=C/COCc2cc(ccc2OCCN2CCCC2)Nc2nccc(n2)-c2cccc(c2)COC/1` has a Tmax of 8.67 h (male Sprague-Dawley rat; oral, 36 mg/kg).
`CCCCCCCCCC(=O)N[C@@H](Cc1c[nH]c2ccccc12)C(=O)N[C@H](CC(N)=O)C(=O)N[C@@H](CC(=O)O)C(=O)N[C@@H]1C(=O)NCC(=O)N[C@@H](CCCN)C(=O)N[C@@H](CC(=O)O)C(=O)N[C@H](C)C(=O)N[C@@H](CC(=O)O)C(=O)NCC(=O)N[C@H](CO)C(=O)N[C@@H]([C@H](C)CC(=O)O)C(=O)N[C@@H](CC(=O)c2ccccc2N)C(=O)O[C@@H]1C` has a Tmax of 5 h (male Wistar rat; subcutaneous, 125 mg/kg, single dose).
`C[C@@]12C[C@@]3(O)O[C@@H](O1)[C@]1(COC(=O)c4ccccc4)[C@H]3C[C@@]12O[C@@H]1O[C@H](CO)[C@@H](O)[C@H](O)[C@H]1O` gave a Tmax of 0.506 h (male Sprague-Dawley rat; oral, 80 mg/kg).
`CC[C@@H]([C@H](C)O)n1ncn(-c2ccc(N3CCN(c4ccc(OC[C@@H]5CO[C@@](Cn6cncn6)(c6ccc(F)cc6F)C5)cc4)CC3)cc2)c1=O` gave a Tmax of 3.05 h (Sprague-Dawley rat; oral, 40 mg/kg).
`COc1cc(-c2cc(C(C)=O)n3ccccc23)c(OC)cc1Cn1ccnc1` gave a Tmax of 0.5 h (male Sprague-Dawley rat; oral, 5 mg/kg).
